# Bioassay records as filed in PubChem BioAssay.
# Hits are enriched below; roughly 3.1% of the tested compounds scored in any of these assays.
# Bfl-1 A1 inh: inhibitors of the anti-apoptotic protein A1, read as caspase activation | MEF A1-2A-BIM cells, Caspase-Glo 3/7 luminescence, 3 h; percent of clofoctol response, vehicle zero | caspase activation, % (no concentration beside the values) | 330,000 compounds, 0.066% hits | AID 2462;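 active = over half of replicate activation scores above 10%, or exactly half above 10 with the replicate mean above 10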
# Beta apoptosis: blocks beta cell apoptosis | INS-1E cytokine-induced death, ATP luminescence, 48 h; percent of positive-control rescue, neutral wells zero | protection from apoptosis, % (test concentration not listed) | 300,000 compounds, 0.8% hits;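 active = Every replicate reaches about 75%, or at least half do and their mean reaches it too, limit read from the data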;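 also: 0% = cytokine-treated negative control wells and 100% = positive control rescue; higher means more ATP so stronger rescue from cytokine killing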
# CSC inhib: cancer stem cell inhibition | cancer stem cell-like cells viability, luminescence | 300,000 compounds, 1.1% hits | inhibition, % at 7.5 µM; in the data active = inhibition above about 75%; tested in HMLE shEcad cells
# T cruzi inh: blocks replication of Trypanosoma cruzi | T. cruzi beta-gal in NIH3T3, luminescence, 90 h | inhibition, % (no concentration beside the values) | 300,000 compounds, 1.4% hits | AID 1885;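 active = mean inhibition across valid replicates above about 55%, limit read from the data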;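 also: signal also drops with host cell toxicity which is not excluded here; 0% = plate median of DMSO wells and 100% = zero luminescence signal; higher percent means less beta-gal luminescence so fewer parasites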
#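 Assay system: NIH/3T3 fibroblasts plus reporter T. cruzi. Amount: NIH/3T3 cells, 5,000 per well. Buffer or medium: DMEM, 2% fetal bovine serum. Doses: compound pinned at 50 nL/well, DMSO. Schedule: ≥90 h infection period, 3 h prior cell attachment. Signal: luminescent β-galactosidase signal after 60 min lysis. Read-out: parasite load inhibition, %.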
# H9c2 TAG inh: inhibitors of triacylglycerol accumulation | H9c2 cells, Nile Red lipid (TAG) fluorescence; cells loaded with 200 µM oleic acid | inhibition, % at 12.5 µM | 230,000 compounds, 0.66% hits;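 active = pattern-corrected inhibition of lipid staining of at least 50% with the nuclear-stain viability signal not falling by more than 50%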;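 also: 0% = DMSO wells and 100% = triacsin C control wells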
# Calb FLC: affects C. albicans growth with fluconazole. C. albicans CaCi-2 + fluconazole, Alamar Blue growth, 48 h. growth inhibition, % (test concentration not listed). 300,000 compounds, 0.57% hits;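 active = growth inhibition above about 58% in most replicates, limit read from the data, passing the limit was not always enough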;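 also: all wells also contain fluconazole at 8 µg/ml as a sub-toxic cotreatment; 0% = median of DMSO wells and 100% = median of geldanamycin control wells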
# TAG conf: triacylglycerol accumulation inhibition, confirmation; shares compounds with H9c2 TAG inh; H9c2 lipid accumulation, Nile Red fluorescence; cells loaded with 200 µM oleic acid; inhibition, % at 12.5 µM; 990 compounds, 71% hits;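 active = mean inhibition across replicates of 40% or more; inactive = mean inhibition below 40%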;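 also: plate controls were DMSO only wells for no effect and Triacsin C treated wells for full effect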
# An asterisk follows results filed as active; / = no result shown.
SMILES,Bfl-1 A1 inh,Beta apoptosis,CSC inhib,T cruzi inh,H9c2 TAG inh,Calb FLC,TAG conf
CNC(=O)COC(=O)c1ccc2c(c1)NC(=O)C1CCCN21 (stereo not given),0,-4,-10,-1,/,10,/
NC(=O)c1cc(-c2ccccc2)nc(N2CCOCC2)n1,0,-1,-7,23,52*,-4,60*
CCOc1ccc(CCNC(=O)CN2CCN(Cc3ccccc3F)C2=O)cc1OCC,-1,-3,-1,15,60*,2,42*
Cc1csc(N2CCCC2c2nc3cc(Cl)c(N4CCCCC4)cc3n2CCOCCO)n1 (stereo not given),0,3,26,4,16,3,/
Nc1c(Cl)cc(-c2csc(N3CCCC3c3nc4cc(Cl)c(Cl)cc4n3CCCO)n2)cc1Cl (stereo not given),2,-6,9,21,71*,-7,79*
O=C(Nc1ccc(Cl)cc1)c1csc([C@@H]2C[C@H](O)[C@@H](CO)O2)n1,/,/,/,/,54*,/,0
O=C(Cc1ccc(NC(=O)C2CCCN(C(=O)C3CCC3)C2)cc1)Nc1ccc(C(=O)N2CCOCC2)cc1 (stereo not given),/,/,/,/,-4,/,/
CCOc1ccc(NC(=O)CCC(=O)c2ccc(F)cc2)cc1,-1,/,-6,1,/,-7,/
O=C(NCc1ccccc1)C(=O)Nc1nc(C23CC4CC(CC(C4)C2)C3)cs1,-1,35,30,-2,/,13,/
Cc1ccc(CN(C)C(=O)CN2C(=O)NC3(CCCc4ccccc43)C2=O)c(C)c1 (stereo not given),1,6,/,/,51*,/,40*
COc1cc(C(CCN2CCCCC2)c2c(OC)cc(OC)c3c(-c4ccccc4)cc(=O)oc23)cc(OC)c1OC (stereo not given),1,11,-6,42,58*,-2,52*
COc1ccc(NC(=O)CN(C)C(=O)/C=C/c2cn(-c3ccccc3)nc2-c2ccc(F)cc2)cc1,0,-1,8,17,7,1,/
C=C(C)COc1ccc(-c2ncnc(C(F)(F)F)c2-c2ccc(OC)cc2)c(O)c1,0,17,24,15,/,4,/
CCOC(=O)c1c(C)[nH]c(C)c1C(=O)COC(=O)[C@@H](NC(=O)c1ccco1)C(C)C,1,-1,-16,/,7,/,/
O=C(Cn1[nH]c(=O)c2ccccc2c1=O)N1CCN(S(=O)(=O)c2ccc(Cl)cc2)CC1,-1,-3,/,/,-18,/,/
C=CCC1(Cl)C(=O)C(Cl)=C(N2CCOCC2)C1(OC)OC (stereo not given),1,0,-9,-1,1,-7,/
COC(=O)Nc1nc2ccc(SC(C)C)cc2[nH]1,-2,14,71,/,52*,/,61*
COc1cc(CNCc2cccc3ccccc23)cc(OC)c1,1,-2,6,6,/,23,/
Cc1ccccc1Nc1nc(N)nc(COC(=O)[C@@H](NC(=O)c2c(F)cccc2F)C(C)C)n1,1,-1,-1,4,1,-2,/
Cc1cccc(NC(=O)CSc2cccc3cccnc23)c1,0,9,-9,35,59*,-63,-14
COc1ccc(OC)c(/C=C/C(=O)OCC(=O)c2c(N)n(C)c(=O)n(C)c2=O)c1,1,-5,7,2,56*,4,-8
COc1ccccc1NC(=O)N1CCC(c2nc3cc(C)c(C)cc3[nH]2)CC1,0,15,67,41,51*,-3,45*
CC(C)N(C(=O)[C@H]1C[C@H](CC(=O)NCc2cccc(C(F)(F)F)c2)C(=O)N2CCc3c([nH]c4ccc(Cl)cc34)[C@]12C)C(C)C,/,/,/,/,57*,/,82*
O=C(CSc1cccc2cccnc12)Nc1ccccc1F,1,9,1,9,73*,4,-1
COc1ccccc1OCC(=O)N1CCCCCC1,/,/,/,/,-7,/,/
CCN(CC)CCNc1ncnc2c1sc1nc(N3CCCC3)c3c(c12)CC(C)(C)OC3,0,3,20,61*,56*,1,45*
